Screening data (PubChem BioAssay)
b-catenin transl: modulators of beta-catenin nuclear translocation | HeLa beta-catenin nuclear translocation, immunofluorescence imaging | nuclear translocation activity, % at 5 µM | hit rate 0.3% among 190,000;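 active = nuclear translocation activity above 50% at 5 µM, with a well cell count of 50 or more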;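 note: per-cell ratio of nuclear to cytoplasmic median beta-catenin stain intensity; plate controls were DMSO negative control for no effect and GSK-3 inhibitor IX positive control for full effect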
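assay system = human HeLa cells, endogenous beta-catenin | times = compound treatment 24 h, 37°C, 5% CO2 | detection = Anti-beta-catenin immunofluorescence on PFA-fixed, Triton-permeabilized cells, DAPI nuclei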
WT yeast gro inh: growth inhibition of WT yeast, mitochondrial fusion screen | mitochondrial fusion phenotypic screen, WT strain | AID 1362 | hit rate 2.1% among 190,000 | inhibition, % at 10 µM; in the data active = inhibition above about 58%; tested in S. cerevisiae
KCC2 mod: modulators of human KCC2 chloride dependent transport | hit rate 2.2% among 190,000 | Q9H2X9 | KCC2 cells, thallium flux FluoZin-2 fluorescence | B-score of Tl+ flux slope (higher = more flux/activation; lower = inhibition) at 10 µM;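 active = thallium flux slope and its plate-corrected score both differing from the plate sample mean at a set confidence after two filtering rounds, in either direction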;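 note: slope of fluorescence scaled to starting intensity during 10 to 20 s after thallium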
Target sequence (Q9H2X9 whole entry, looked up): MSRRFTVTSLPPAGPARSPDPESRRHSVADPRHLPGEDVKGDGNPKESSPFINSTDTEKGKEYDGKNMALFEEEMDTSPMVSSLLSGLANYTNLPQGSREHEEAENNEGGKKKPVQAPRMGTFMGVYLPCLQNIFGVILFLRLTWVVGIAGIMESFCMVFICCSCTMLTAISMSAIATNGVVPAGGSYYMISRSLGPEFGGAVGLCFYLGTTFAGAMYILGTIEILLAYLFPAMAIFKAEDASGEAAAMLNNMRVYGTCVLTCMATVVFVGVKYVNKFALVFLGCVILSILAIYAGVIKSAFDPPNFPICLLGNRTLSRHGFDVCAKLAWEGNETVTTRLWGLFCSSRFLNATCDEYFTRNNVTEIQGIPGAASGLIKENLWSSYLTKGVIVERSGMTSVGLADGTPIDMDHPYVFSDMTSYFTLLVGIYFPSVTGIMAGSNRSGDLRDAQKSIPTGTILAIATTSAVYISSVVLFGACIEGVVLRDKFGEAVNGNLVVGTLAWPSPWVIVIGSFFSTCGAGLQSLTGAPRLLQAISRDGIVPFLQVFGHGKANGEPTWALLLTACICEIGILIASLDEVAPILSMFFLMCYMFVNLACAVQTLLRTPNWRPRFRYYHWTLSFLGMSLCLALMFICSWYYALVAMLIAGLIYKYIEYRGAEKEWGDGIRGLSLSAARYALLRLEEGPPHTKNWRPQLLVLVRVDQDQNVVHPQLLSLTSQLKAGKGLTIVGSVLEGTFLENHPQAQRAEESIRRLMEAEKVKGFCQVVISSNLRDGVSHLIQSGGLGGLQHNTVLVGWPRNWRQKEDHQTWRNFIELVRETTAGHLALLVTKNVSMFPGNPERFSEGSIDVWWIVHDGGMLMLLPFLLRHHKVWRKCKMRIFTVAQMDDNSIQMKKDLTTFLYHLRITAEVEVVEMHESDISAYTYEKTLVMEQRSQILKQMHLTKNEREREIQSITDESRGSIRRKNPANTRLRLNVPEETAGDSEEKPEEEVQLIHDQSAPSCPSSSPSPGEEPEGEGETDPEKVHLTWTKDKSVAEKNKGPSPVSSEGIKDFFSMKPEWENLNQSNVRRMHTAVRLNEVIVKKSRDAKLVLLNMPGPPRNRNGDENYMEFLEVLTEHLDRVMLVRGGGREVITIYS
MT stabilizer: microtubule stabilizers in HeLa cells | HeLa tubulin immunostaining HCS, 24 h; share of cells brighter than vehicle mean+2SD | % tubulin-high responders, % at 10 µM | hit rate 0.83% among 200,000 | AID 2205;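 active = plate Z-score above 3 for both tubulin-high and condensed-nucleus cell shares, with cell loss under 80%, at 10 µM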;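 note: anti alpha tubulin signal scored within the nucleus-defined area of each cell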
Pf gametocyte: kills late stage P. falciparum gametocytes; AID 743093; inhibition, % at 10.9 µM; hit rate 0.065% among 150,000; P. falciparum stage V gametocytes, ATP luminescence, 24 h;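 active = inhibition above the mean plus 3 SD of compounds within the control limits, set per campaign, cut at about 38% in these data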;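 note: 0% = DMSO wells and 100% = medium only without gametocytes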
An asterisk follows results filed as active; . = not tested or not shown. Most compounds without a hit are left out; they make up all but 4% or so of the library.

SMILES	b-catenin transl	WT yeast gro inh	KCC2 mod	MT stabilizer	Pf gametocyte
O=C(NCc1cccnc1)C1c2ccccc2C(=O)N1C1CCCCCCC1 (stereo unspecified)	0	11	.	4	.
c1ccc2c(-c3cn4ccccc4n3)c[nH]c2c1	-1	1	-1	2	.
O=C(c1ccc(Cl)cc1)N1CCN(c2ccc(F)cc2)CC1	-2	71*	0.037	3	.
O=C(c1ccccc1F)N1CCCC(C(=O)N2CCc3ccccc3C2)C1 (stereo unspecified)	0	.	-0.11	.	-14
CCOC(=O)c1sc(NC(=O)CN2CCN(c3ccccc3)CC2)nc1C	.	.	.	.	9
O=C1CC(NNc2ccccc2)C(=O)N1c1ccc(N2CCCCC2)cc1 (stereo unspecified)	0	20	0.36	2	-18
COc1ccc2ccc3c(c2c1)N=C[C@]1(O3)N(C)c2ccccc2C1(C)C	0	75*	0.038	2	.
O=C(Nc1ccc(-c2csc(-c3ccccc3)n2)cc1)c1ccccc1Cl	0	6	-1.1	17*	.
CCCCN1C(=O)C2NN=C(C(=O)OC)C2C1=O (stereo unspecified)	.	-16	1	2	-6
O=C(c1ccc(COc2ccccc2Cl)o1)N1CCCC1	-8	14	-3	1	-10
CC(NC(N)=O)C(=O)NCC(=O)OCc1ccccc1 (stereo unspecified)	-4	2	1	5	-7
CCOC(=O)C1=C(O)c2ccccc2C(=O)/C1=C\c1ccc(C)cc1	-1	4	3.3*	3	.
CCOCCCNC(=O)/C(C#N)=C/c1cc(OC)c(O)c([N+](=O)[O-])c1	1	-5	-0.74	24*	4
Cc1nn(C(C)C(=O)NCC2CCCO2)c(=O)c2cc3occc3n12 (stereo unspecified)	-3	61*	1.6	4	.
O=c1c2ccccc2c(-c2ccc(O)cc2)nn1-c1cccc(C(F)(F)F)c1	0	83*	-0.07	2	.
Cc1cccc(N2CCN(C(c3ccccc3)c3nnnn3C(C)(C)C)CC2)c1C (stereo unspecified)	-2	75*	-0.027	2	.
O=[N+]([O-])c1ccc(NC2CCCC2)cc1	1	3	-0.14	1	5
O=C(C1CCCN(CCCc2ccccc2)C1)N1CCCCCC1 (stereo unspecified)	0	-9	0.7	3	26
Cc1ccc(C)c(N2CCN(C(=O)C3CCN(c4nc(C)cc(C)n4)CC3)CC2)c1	-4	67*	0.64	3	11
Cc1ccc(NCc2nc3ccccc3n2CCOc2ccccc2)cc1	-2	63*	-0.39	1	8
CCc1ccc(Nc2cnn(-c3nc4ccccc4s3)c(=O)c2Cl)cc1	1	63*	-0.88	3	14
CN(CC(=O)Nc1ccccc1Sc1ccccc1)C1CCCCC1	0	76*	0.51	2	15
CCCN1CCN(c2ncnc3c2nnn3Cc2ccccc2)CC1	72*	-7	0.023	58*	-15
COc1ccc(C(C)=O)cc1COC(=O)C(CO)NS(=O)(=O)c1ccc(Br)cc1 (stereo unspecified)	-1	-4	-0.5	4	20
O=C(c1c(Cl)nc2sccn12)N1CCN(c2cccc(Cl)c2)CC1	112*	12	.	19*	.
SMILES	b-catenin transl	WT yeast gro inh	KCC2 mod	MT stabilizer	Pf gametocyte
O=C(Nc1ccc2c(c1)OCO2)c1ccccc1SCC(=O)N1CCCC1	-1	65*	.	2	.
Cc1ccc(N(CC(O)CN2CCCCC2)S(=O)(=O)c2ccccc2[N+](=O)[O-])cc1 (stereo unspecified)	0	-2	0.9	3	6
Cc1ccc(-c2c(C(=O)NCc3ccc(F)cc3)oc(=O)c3ccccc23)cc1	-6	62*	0.11	2	15
CCCCOn1c(C)c(C(=O)OCC)c2c3nonc3ccc21	.	.	-3.5*	1	-10
CC(=O)Nc1ccc(S(=O)(=O)N2CCN(c3cccc(C)c3C)CC2)cc1	5	23	-0.61	14*	.
C=CCn1c(CCNC(=O)c2cccs2)nnc1SCC(=O)c1ccc(Cl)cc1	-3	-15	-0.078	1	-10
COc1ccc(C(NC(=O)C(C)C)c2c(O)ccc3ccccc23)cc1 (stereo unspecified)	0	-22	0.12	13*	-23
Cc1nn(-c2ccc(F)cc2)c(Cl)c1/C=C1\C(=O)Nc2ccccc21	1	50	-0.92	22*	-12
CCc1nn(C(C)C(=O)N2CCN(Cc3ccccc3)CC2)c(=O)c2cc3occc3n12 (stereo unspecified)	3	58*	-1.7	2	.
O=C(NNc1ccccc1Br)C(=O)n1ccc2ccccc21	2	39	12*	4	-37
Cc1ccc2[nH]c(=O)c(CN(CC3CCCO3)C(=S)Nc3ccccc3)cc2c1 (stereo unspecified)	0	16	0.61	12*	-36
Cc1c(F)cccc1NC(=O)c1ccc2c(c1)CCN2S(C)(=O)=O	.	.	.	.	-4
CCN(c1ccccc1)S(=O)(=O)c1ccc(NC(=S)NC(=O)c2ccc(Br)o2)cc1	-1	4	20*	2	.
COc1ccccc1C(=O)NC(=S)NNC(=O)c1sc2ccccc2c1Cl	1	5	34*	6	-11
Cc1cccc(C(=O)NNC(=O)C(=O)NC(C)(C)C)c1	2	4	.	1	.
CCCCN(CCCC)C(=S)NC(=O)C(C)(C)C	0	9	38*	5	-6
CCN(CC(=O)Nc1ccc(Cl)c(C(F)(F)F)c1)CC(=O)NC1CCS(=O)(=O)C1 (stereo unspecified)	0	-3	-0.96	4	6
CCc1c(C)nc2ncnn2c1NCCc1ccc(Cl)cc1	3	-9	.	4	-6
Cc1c(C(=O)OCC(C)C)[nH]c2c1C(=O)CC(c1cccs1)C2 (stereo unspecified)	295*	11	0.33	13*	4
Cc1cc(C(F)(F)F)n(-c2nc(C(=O)N/N=C/c3ccc(F)cc3)cs2)n1	.	15	-0.0012	49*	5
COc1cccc(OC)c1OCCCOc1ccc(C)cc1Br	0	67*	1.9	2	-7
COc1ccccc1CNC(=O)COC(=O)Cn1cnc2ccccc21	2	-8	0.15	6	-3
Cc1nonc1OCCNCc1c(C(=O)N(C)C)nc2ccc(Cl)cn12	1	17	0.027	2	.
Cc1cccn2cc(COc3ccc(-c4ccccc4)cc3)nc12	4	80*	-0.72	1	5
Cc1nc2c(-c3ccc(F)cc3)cnn2c2c1CCC2	7	11	-0.21	4	-27
